Measured values from ChEMBL document CHEMBL1123641, “Antiulcer agents. 2. Gastric antisecretory, cytoprotective, and metabolic properties of substituted imidazo[1,2-a]pyridines and analogues” (J Med Chem, 1987).

Assays:
Format in all cases: functional
Rattus norvegicus [1] = test: Antisecretory activity in pylorus ligated rats at a 40 mg/kg dose administered intraperitoneally; conditions: ip, route intraperitoneal
Procedure, shortened: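 Pylorus-ligated rats, six per compound and eight controls. Compound given intraperitoneally at 40 mg/kg at the time of ligation. Reduction in acid output measured over 4 h.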

Canis familiaris [2] = test: Antisecretory activity in histamine stimulated dogs at 2 mg/kg dose administered intravenously; conditions: Canis lupus familiaris, route intravenous
Procedure, shortened: (§1)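 Adult mongrel dogs with surgically prepared Heidenhain pouches, acid secretion stimulated with histamine. Compound given intravenously (0.1-5 mg/kg range). Acid output reduction is expressed relative to the nondrug-treated control value in the same animal, each dog serving as its own control. Unless noted otherwise, one dog per compound. ED50 is the iv dose reducing acid output to 50% of control.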

Canis familiaris [3] = test: Antisecretory activity in histamine stimulated dogs at 4 mg/kg dose administered orally; conditions: Canis lupus familiaris, route oral
Procedure, shortened: (§2)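 Heidenhain pouch mongrel dogs, histamine-stimulated acid secretion. Compound given orally at 2–8 mg/kg. Reduction in acid output is relative to the same animal's own nondrug control, since histamine response depends on pouch size. Usually a single dog per compound. Oral ED50 is the dose reducing acid output to 50% of control.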

Canis familiaris [4] = test: Antisecretory activity in histamine stimulated dogs at 8 mg/kg dose administered orally; conditions: Canis lupus familiaris, route oral; procedure, shortened: as §2
Canis familiaris [5] = test: Antisecretory activity in histamine stimulated dogs following 5 mg/kg i.v. administration.; conditions: Canis lupus familiaris, route intravenous; procedure, shortened: as §1
Canis familiaris [6] = test: Antisecretory activity in histamine stimulated dogs at 1 mg/kg dose administered intravenously; conditions: Canis lupus familiaris, route intravenous; procedure, shortened: as §1
Rattus norvegicus [7] = species: Rattus norvegicus; test: Cytoprotective activity in rats against the ethyl alcohol stimulated ulcers measured as effective dose
Procedure, shortened: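 Rats were dosed orally at 1–30 mg/kg, 30 min before an oral challenge of absolute ethanol. Ethanol-induced gastric lesions were scored 1 h later, and an effective dose was estimated.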

Canis familiaris [8] = test: Antisecretory activity in histamine stimulated dogs at 2 mg/kg dose administered orally; conditions: Canis lupus familiaris, route oral; procedure, shortened: as §2

Compound | inhibition in vivo at 40 mg/kg (Rattus norvegicus [1]) [%] | inhibition in vivo at 2 mg/kg (Canis familiaris [2]) [%] | inhibition in vivo at 4 mg/kg (Canis familiaris [3]) [%] | inhibition in vivo at 8 mg/kg (Canis familiaris [4]) [%] | inhibition in vivo at 5 mg/kg (Canis familiaris [5]) [%] | inhibition in vivo at 1 mg/kg (Canis familiaris [6]) [%] | ED50 (Rattus norvegicus [7]) [mg/kg] | inhibition in vivo at 2 mg/kg (Canis familiaris [8]) [%]
Cc1nc2c(OCc3ccccc3)cccn2c1NC(=O)OCc1ccccc1 | 8 | 82 | 17 | – | – | – | – | –
Cc1nc2c(OCc3ccccc3)cccn2c1CN | 46 | – | – | 9 | 49 | – | – | –
Nc1cnc2c(OCc3ccccc3)cccn12 | 32 | 81 | – | 43 | – | 49 | 9.1 | –
CSc1c(C)nc2c(CCc3ccccc3)cccn12 | 28 | – | – | – | 0 | – | 8.5 | –
Cc1nc2c(OCc3ccc(F)cc3)cccn2c1N | 95 | 95 | 60 | 93 | – | – | 4.8 | 55
CCNc1c(C)nc2c(CCc3ccccc3)cccn12 | 78 | – | – | 65 | 11 | – | 5.2 | –
COc1c(C)nc2c(OCc3ccccc3)cccn12 | 49 | – | – | – | 37 | – | 3.6 | –
Cc1cc(OCc2ccccc2)c2nc(C)c(C)n2c1 | 86 | 45 | 0 | 71 | – | – | 8.2 | –
Cc1nc2c(COc3ccccc3)cccn2c1N | 27 | – | – | 39 | 34 | – | 6.6 | –
CCc1nc2c(OCc3ccccc3)cccn2c1N | 83 | – | – | 59 | – | 72 | 5.2 | –
CCNc1c(C)nc2c(OCc3ccccc3)cccn12 | 95 | 32 | – | 68 | 70 | – | 3.5 | –
Cc1nc2c(OCc3ccccc3)ccc(C)n2c1CC#N.Cl | – | – | 11 | – | 0 | – | 8 | –
Cc1nc2c(OCc3ccsc3)cccn2c1N | 52 | 82 | 86 | 88 | – | – | 8.4 | 29
CC(C)(C)c1nc2c(OCc3ccccc3)cccn2c1N | 0 | – | – | 0 | 2 | – | 15 | –
Cc1nc2c(OCc3ccccc3)cccn2c1NC(C)C | 18 | – | – | – | 0 | – | 16 | –
Cc1ccn2c(N)c(C)nc2c1OCc1ccccc1 | 60 | – | 36 | 64 | – | – | 13.5 | –
Cc1nc2c(OCc3ccccc3)cccn2c1NCc1ccccc1 | 48 | – | – | – | 0 | – | 2.5 | –
CCCN(CCC)c1c(C)nc2c(OCc3ccccc3)cccn12 | 60 | – | – | – | 0 | – | 8.4 | –
Cc1nc2c(OCc3ccccc3F)cccn2c1N | 93 | 93 | 46 | 93 | – | – | 6.6 | 20
Cc1nc2c(OCc3ccc(Cl)cc3)cccn2c1N | 66 | – | 81 | 92 | – | 74 | 2.2 | 32
CCNc1c(C)nc2c(OCc3ccccc3)nccn12 | 48 | – | – | – | 0 | – | 6 | –
CC(=O)Nc1c(C)nc2c(CCc3ccccc3)cccn12 | 40 | – | – | 16 | 3 | – | 12 | –
